Bioassay records (PubChem)
An excerpt weighted towards active compounds, which were near 2.2% of everything screened.
Tn7 DDE FP: inhibitors of Tn7 peptide binding to fibrin DD(E), primary screen, biochemical, fluorescence polarization, human fibrin, Tn7 probe | Fibrinogen beta chain (Homo sapiens), P02675 | inhibition, % at 8.3 µM | FP displacement of FITC-Tn7 peptide from fibrin DD(E); 0% = median of compound wells per plate | 0.13% of 370,000 active;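 active = inhibition above the mean of compounds falling within the control limits plus 3 SD of them, cut at about 14% in these data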;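 note: 0% = plate median of compound wells and 100% = 10 µM Aha-Tn7 peptide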
Target sequence (P02675 whole entry, looked up): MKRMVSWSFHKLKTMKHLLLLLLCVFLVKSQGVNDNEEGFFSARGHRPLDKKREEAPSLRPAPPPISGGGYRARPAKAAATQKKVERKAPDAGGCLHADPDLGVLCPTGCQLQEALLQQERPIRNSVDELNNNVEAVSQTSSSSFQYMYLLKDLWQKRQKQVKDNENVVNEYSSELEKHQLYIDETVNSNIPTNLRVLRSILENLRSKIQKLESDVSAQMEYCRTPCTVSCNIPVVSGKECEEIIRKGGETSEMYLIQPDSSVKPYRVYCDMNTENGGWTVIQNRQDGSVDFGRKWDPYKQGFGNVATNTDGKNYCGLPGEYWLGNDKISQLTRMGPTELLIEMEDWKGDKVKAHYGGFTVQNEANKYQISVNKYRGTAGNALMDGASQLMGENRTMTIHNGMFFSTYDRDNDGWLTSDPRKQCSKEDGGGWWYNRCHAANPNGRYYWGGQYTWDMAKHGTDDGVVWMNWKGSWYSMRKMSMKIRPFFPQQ
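System: human fibrin DD(E); quantity: Fibrin-DD(E) at 2 µM final; also added: fluorescent Tn7 probe at 0.1 µM; compound dosing: single nominal test concentration of 8.3 µM per compound; schedule: 10 min preincubation, 3 h with tracer, room temperature; detection: fluorescence polarization of the labelled Tn7 tracer; repeats: one replicate per compound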
SKN-1 inh: suppressors of acrylamide-induced Pgst-4::GFP reporter in worms, primary screen, SKN-1 inhibitor project, whole organism, uHTS, GFP/RFP fluorescence ratio, strain VP596. 0.49% of 360,000 active. C. elegans VP596 Pgst-4::GFP/RFP ratio, 24 h. inhibition, % at 21.8 µM. AID 624304, 2012;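 active = interference check ratio from 0.5 to 1.5 plus GFP to RFP signal ratio inhibition reaching or exceeding a fixed threshold, cut at about 30% in these data, passing the limit was not always enough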
Neddylation inh: inhibitors of cullin neddylation, primary screen, biochemical, TR-FRET, uHTS, NAE and Ubc12; AID 651699, 2012; calls only at 25 µM; 0.58% of 360,000 active; NEDD8-conjugating enzyme Ubc12 (Homo sapiens) + NEDD8-activating enzyme E1 regulatory …; in the data active = inhibition above about 36%
MT1-MMP act inh: blockers of MT1-MMP proenzyme processing, primary screen, HT1080 RFP-PRO-GFP cells, GFP/RFP fluorescence. Matrix metalloproteinase-14 (Homo sapiens), P50281. GFP/RFP ratio fluorescence, overnight; percent of plate control window, DMSO zero. GFP/RFP ratio change, % at 20 µM. 0.061% of 360,000 active;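 active = GFP/RFP ratio change of at least 30% with cell ATP level not reduced by more than half and red fluorescence within 50% of control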
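Material – HT1080 RFP-PRO-GFP cells · Control set – DMSO wells and RFP-L50D-GFP cells · Incubation – overnight cell settling, then overnight compound exposure, 37 °C, 5% CO2 · Compound dosing – single-point 20 µM compound, 1% DMSO · Read-out – GFP/RFP fluorescence ratio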
Tn6 DDE FP: inhibitors of Tn6 peptide binding to fibrin DD(E), primary screen, biochemical, fluorescence polarization, human fibrin, Tn6 probe; AID 720509, 2013; Fibrinogen beta chain (Homo sapiens), P02675; Fibrin DD(E) TRITC-Tn6 fluorescence polarization displacement; 0.21% of 370,000 active; inhibition, % at 8.3 µM;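 active = inhibition above a per-campaign cutoff: mean of compounds within control limits plus 3 SD, cut at about 15% in these data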;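 note: 0% = median of all compound wells on the plate and 100% = blocking peptide control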
proKLK7 act: proKLK7 zymogen activators, primary screen, biochemical, fluorescence intensity. Kallikrein-7 (Homo sapiens), P49862. 0.9% of 370,000 active. activation, % at 7 µM. purified proKLK7, EDANS-DABCYL substrate fluorescence; 100% is mature enzyme control, 0% vehicle;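 active = activation above the mean of all tested compounds plus 3 SD, computed per campaign excluding outliers beyond control limits, cut at about 13% in these data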
Tn7 DDE conf: inhibitors of Tn7 peptide binding to fibrin DD(E), confirmation, biochemical, fluorescence polarization, human fibrin, Tn7 probe; AID 720628, 2013; FP displacement of TRITC-Tn7 peptide from DD(E); 0% set at plate's compound-well median; inhibition, % at 8.3 µM; shares compounds with Tn7 DDE FP; 5% of 460 active;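 active = inhibition above the campaign cutoff, the mean of compounds within control limits plus 3 SD, cut at about 14% in these data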;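 note: 100% = median FP of high control wells holding Aha-Tn7 inhibitor peptide; displacers lower polarization since freed probe rises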
DDE Tn7 FP ctr: counter-screen hit for Tn7 peptide-fibrin DD(E) binding disruption. inhibition, % at 8.3 µM. TRITC-Tn7 probe displacement, fluorescence polarization. AID 720633. 3% of 460 active. shares compounds with Tn7 DDE FP;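 active = inhibition above the cutoff, the mean of compounds lying between the control bounds plus 3 SD of those compounds, cut at about 17% in these data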;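 note: 0% = median of compound sample wells and 100% = excess unlabeled Aha-Tn7 peptide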
* marks the source's active call; other numbers are inactive results; i = inactive; . = no result given.

SMILES	Tn7 DDE FP	SKN-1 inh	Neddylation inh	MT1-MMP act inh	Tn6 DDE FP	proKLK7 act	Tn7 DDE conf	DDE Tn7 FP ctr
CC(C)C(C)NC(=O)COc1ccc(S(=O)(=O)N2CCOCC2)cc1[N+](=O)[O-] (stereo not drawn)	-2	7	i	1	-3	0	.	.
COCCNC(=O)COC(=O)c1ccc(S(=O)(=O)N2CCOCC2)cc1	16*	-13	i	-5	0	1	2	3
CC(C)CC1c2[nH]c3ccccc3c2CCN1C(=O)CCC(=O)N(C)C (stereo not drawn)	15*	-1	i	-5	0	5	3	2
CCOC(=O)C1CCCN(C(=O)c2ccc3c(c2)CCO3)CC1 (stereo not drawn)	5	7	i	2	9	0	.	.
O=C(c1ccccc1)c1ccc2nc(-c3ccc(NC(=O)c4ccccc4Br)cc3)[nH]c2c1	-4	6	i	0	-1	-15	.	.
COC(=O)C(CCSC)NC(=O)c1cc2c(n(-c3ccccc3)c1=O)CCCC2=O (stereo not drawn)	15*	2	i	0	8	0	6	1
COc1cccc(-c2nc(CS(=O)(=O)CC(=O)NCc3ccccc3OC)c(C)o2)c1	-2	4	i	1	-6	1	.	.
O=Nc1c(O)ccc2cc(S(=O)(=O)O)ccc12	.	17	.	5	.	.	.	.
COc1ccc(/C=N/N2CCN(c3ccc(Cl)cc3)CC2)cc1O	15*	-2	i	11	2	0	2	-1
CCOC(=O)c1[nH]c(C)c(C(=O)OCC)c1C	3	15	i	1	-3	0	.	.
O=C1[C@H](Cc2ccccc2)NCC=CC[C@H](c2ccco2)N1Cc1ccccc1	16*	10	i	-3	-3	0	2	-5
O=C(c1cccc(F)c1)N1CCC(N2CCOCC2)CC1	2	-57	i	0	2	0	.	.
CCCCn1nnc(NC(=O)c2sc3cc(Cl)ccc3c2Cl)n1	1	15	i	0	2	0	.	.
COc1cccc(/C=N\NC(=O)c2ccc(Cn3cc(Br)c([N+](=O)[O-])n3)o2)c1O	14*	-4	i	-4	-13	0	-2	-10
Cc1[nH]c2c(C)cccc2c(=O)c1CN1CCCCCC1	16*	-5	i	3	4	0	5	4
O=S(=O)(c1ccc(SCc2ccc(Br)cc2)nc1)N1CCCCC1	14*	-13	i	-4	3	0	-5	-10
COc1ccc(N2C(=O)NC3CC2(C)Oc2ccccc23)cc1 (stereo not drawn)	16*	5	i	-1	-4	0	1	3
CC(=O)Nc1ccc(S(=O)(=O)NCC(=O)OCC(=O)N2CCCCCC2)cc1	-3	-1	i	1	2	0	.	.
O=C(c1cc2c(s1)-c1ccccc1OC2)N1CCc2ccccc2C1	1	2	.	-6	-12	-34	.	.
